Experimental data taken from ChEMBL document CHEMBL4390650, “Design, synthesis and biological evaluation of 2-(phenoxymethyl)-5-phenyl-1,3,4-oxadiazole derivatives as anti-breast cancer agents” (Eur J Med Chem, 2019).
Active and inactive are the calls of the source. No cut-off for these calls is given here.

How the values were obtained:
MCF7 = assay: Cytotoxicity against human MCF7 cells assessed as reduction in cell viability incubated for 48 hrs by MTT assay; format: functional, cell-based; settings: for IC50: MCF7, 48 h
Outline: (§1)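 Cells came from NCCS Pune and were grown in DMEM with 10% FBS at 37°C, 5% CO2, then trypsinized at 70-80% confluence. About 5,000 cells/well were seeded and allowed 24 h to recover. Compounds in DMSO, up to 100 μM, were added for 48 h against DMSO-only controls. The medium was then changed and MTT (5 mg/ml stock) added for 4 h. Formazan was dissolved in DMSO and read at 560 nm. Values are mean ± SD of three independent experiments in triplicate.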

MDA-MB-453 [1] = assay: Cytotoxicity against human MDA-MB-453 cells assessed as reduction in cell viability incubated for 48 hrs by MTT assay; format: functional, cell-based; settings: for IC50: MDA-MB-453, 48 h; outline: as §1
MCF-10A = assay: Cytotoxicity against human MCF10A cells assessed as reduction in cell viability incubated for 48 hrs by MTT assay; format: cell-based; outline: as §1
MDA-MB-453 [2] = assay: Induction of apoptosis in human MDA-MB-453 cells at 10 uM incubated for 48 hrs by acridine orange and ethidium bromide staining based inverted fluorescent microscopy; format: functional, cell-based
Outline: (§2)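 MDA-MB-453 cells were seeded at 5×10⁵/well and incubated overnight at 37°C, 5% CO2, then treated for 48 h. They were stained 5 min with a 1:1 acridine orange/ethidium bromide mix (each dye 100 μg/ml) and imaged immediately under an inverted fluorescence microscope. Scoring: live cells green, late apoptotic orange, necrotic red.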

MDA-MB-453 [3] = assay: Induction of necrosis in human MDA-MB-453 cells at 10 uM incubated for 48 hrs by acridine orange and ethidium bromide staining based inverted fluorescent microscopy; format: functional, cell-based; outline: as §2
MDA-MB-453 [4] = assay: Induction of morphological changes in human MDA-MB-453 cell assessed as induction of cell membrane blebbing at 10 uM incubated for 48 hrs by acridine orange and ethidium bromide staining based inverted fluorescent microscopy; format: functional; outline: as §2
MDA-MB-453 [5] = assay: Induction of morphological changes in human MDA-MB-453 cell assessed as induction of protrusion elongation at 10 uM incubated for 48 hrs by acridine orange and ethidium bromide staining based inverted fluorescent microscopy; format: functional; outline: as §2
MDA-MB-453 [6] = assay: Induction of morphological changes in human MDA-MB-453 cell assessed as induction of chromatin condensation at 10 uM incubated for 48 hrs by acridine orange and ethidium bromide staining based inverted fluorescent microscopy; format: functional; outline: as §2
MDA-MB-453 [7] = assay: Induction of apoptosis in human MDA-MB-453 cells assessed as increase in SMAD7 protein expression at 10 uM incubated for 48 hrs by Western blot analysis; format: functional, cell-based
Outline: (§3)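 Western blot of treated MDA-MB-453 cells, with GAPDH as loading control.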

MDA-MB-453 [8] = assay: Induction of apoptosis in human MDA-MB-453 cells assessed as increase in p53 protein expression incubated for 48 hrs by Western blot analysis; format: functional, cell-based; outline: as §3
[9] = biological target: DNA (cytosine-5)-methyltransferase 1 (Homo sapiens) (UniProt P26358); assay: Inhibition of DNMT1 (unknown origin) at 100 uM using cytosine-rich DNA substrate by ELISA relative to untreated control
Outline: (§4)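 DNMT activity was measured with a commercial DNA methyltransferase activity/inhibition screening kit, following the manufacturer's instructions.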

[10] = biological target: DNA (cytosine-5)-methyltransferase 3B (Homo sapiens) (UniProt Q9UBC3); assay: Inhibition of DNMT3B (unknown origin) at 100 uM using cytosine-rich DNA substrate by ELISA relative to untreated control; outline: as §4

Sequence of DNA (cytosine-5)-methyltransferase 1 (Homo sapiens) (P26358 whole entry): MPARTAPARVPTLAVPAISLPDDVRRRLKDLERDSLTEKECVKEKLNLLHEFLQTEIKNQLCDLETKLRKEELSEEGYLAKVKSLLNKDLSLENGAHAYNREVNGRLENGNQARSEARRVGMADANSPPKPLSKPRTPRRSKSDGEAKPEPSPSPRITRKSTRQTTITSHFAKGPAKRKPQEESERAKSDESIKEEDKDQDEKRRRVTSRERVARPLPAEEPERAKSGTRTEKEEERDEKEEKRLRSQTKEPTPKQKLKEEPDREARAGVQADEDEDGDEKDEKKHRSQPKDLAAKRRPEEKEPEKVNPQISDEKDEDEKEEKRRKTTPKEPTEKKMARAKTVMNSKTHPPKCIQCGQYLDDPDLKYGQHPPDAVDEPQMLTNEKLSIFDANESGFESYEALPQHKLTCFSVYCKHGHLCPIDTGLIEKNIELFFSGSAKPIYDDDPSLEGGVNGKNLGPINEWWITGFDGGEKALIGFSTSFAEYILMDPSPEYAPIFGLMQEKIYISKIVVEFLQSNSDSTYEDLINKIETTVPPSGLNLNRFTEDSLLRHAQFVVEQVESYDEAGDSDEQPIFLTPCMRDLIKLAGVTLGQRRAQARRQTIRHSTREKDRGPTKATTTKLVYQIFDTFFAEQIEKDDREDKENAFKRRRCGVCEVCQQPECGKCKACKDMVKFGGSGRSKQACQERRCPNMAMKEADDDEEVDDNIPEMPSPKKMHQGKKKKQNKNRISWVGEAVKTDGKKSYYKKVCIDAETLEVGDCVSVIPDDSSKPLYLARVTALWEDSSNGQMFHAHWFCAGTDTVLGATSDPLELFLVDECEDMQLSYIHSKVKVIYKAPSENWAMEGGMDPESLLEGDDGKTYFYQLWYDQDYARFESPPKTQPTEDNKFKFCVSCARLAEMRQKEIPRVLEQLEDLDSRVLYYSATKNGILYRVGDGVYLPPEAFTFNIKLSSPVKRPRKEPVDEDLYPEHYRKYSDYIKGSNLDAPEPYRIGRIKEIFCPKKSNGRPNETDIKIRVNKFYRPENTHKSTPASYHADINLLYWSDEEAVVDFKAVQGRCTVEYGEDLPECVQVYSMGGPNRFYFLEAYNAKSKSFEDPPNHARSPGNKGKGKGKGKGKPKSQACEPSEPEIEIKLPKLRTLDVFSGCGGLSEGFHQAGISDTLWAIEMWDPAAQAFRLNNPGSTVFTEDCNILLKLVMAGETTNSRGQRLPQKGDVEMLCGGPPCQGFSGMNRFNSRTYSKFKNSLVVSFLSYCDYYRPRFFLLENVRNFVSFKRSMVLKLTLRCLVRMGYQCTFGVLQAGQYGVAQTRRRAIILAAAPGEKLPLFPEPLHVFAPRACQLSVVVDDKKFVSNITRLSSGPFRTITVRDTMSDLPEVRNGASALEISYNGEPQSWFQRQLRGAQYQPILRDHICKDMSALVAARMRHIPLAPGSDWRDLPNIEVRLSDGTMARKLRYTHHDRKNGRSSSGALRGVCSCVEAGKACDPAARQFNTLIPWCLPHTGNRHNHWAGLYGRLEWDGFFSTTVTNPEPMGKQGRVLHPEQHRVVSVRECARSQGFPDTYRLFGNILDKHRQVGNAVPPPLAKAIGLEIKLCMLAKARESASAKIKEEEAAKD

Row | SMILES | IC50 (MCF7) [µM] | IC50 (MDA-MB-453 [1]) [µM] | IC50 (MCF-10A) [µM] | other results
1 | N#Cc1ccc(OCc2nnc(-c3ccccc3)o2)cc1F | > 50 | > 50 | > 100 | –
2 | COc1ccc(-c2nnc(COc3ccc(C#N)c(F)c3)o2)cc1 | 42.1 | 45.5 | > 100 | –
3 | COc1ccc(-c2nnc(COc3ccc(C#N)cc3OC)o2)cc1 | 11.1 | 13 | > 100 | –
4 | Fc1ccc(-c2nnc(COc3ccc(-c4nnco4)cc3)o2)cc1 | 35.6 | 38.2 | > 100 | –
5 | COc1ccc(-c2nnc(COc3ccc(-c4nnco4)cc3)o2)cc1 | 31.2 | 36.2 | > 100 | –
6 | COc1cc(C#N)ccc1OCc1nnc(-c2ccc(F)cc2)o1 | 10.2 | 10.5 | > 100 | Activity (MCF7): Dose-dependent effect; Activity (MDA-MB-453 [1]): Dose-dependent effect; Activity (MDA-MB-453 [2]): Active; Activity (MDA-MB-453 [3]): Active; Activity (MDA-MB-453 [4]): Active; Activity (MDA-MB-453 [5]): Active; Activity (MDA-MB-453 [6]): Active; Activity (MDA-MB-453 [7]): Active; Activity (MDA-MB-453 [8]): Dose-dependent effect; inhibition [9]: 10%; inhibition [10]: 33%
7 | Cc1ccc(-c2nnc(COc3ccc(C#N)c(F)c3)o2)cc1 | > 50 | > 50 | > 100 | –
8 | c1ccc(-c2nnc(COc3ccc(-c4nnco4)cc3)o2)cc1 | > 50 | > 50 | > 100 | –
9 | Cc1ccc(NC(=O)c2ccc(CN3CCN(C)CC3)cc2)cc1Nc1nccc(-c2cccnc2)n1 [IMATINIB] | – | 12.8 | > 100 | –
10 | N#Cc1ccc(OCc2nnc(-c3ccc(F)cc3)o2)cc1F | 20.4 | 25.1 | 84.2 | –
11 | Cc1ccc(-c2nnc(COc3ccc(-c4nnco4)cc3)o2)cc1 | > 50 | > 50 | > 100 | –
12 | COc1cc(C#N)ccc1OCc1nnc(-c2ccc(Cl)cc2)o1 | 21.5 | 33.9 | 89.5 | –
13 | N#Cc1ccc(OCc2nnc(-c3ccc(Cl)cc3)o2)cc1F | 48.3 | > 50 | > 100 | –
14 | Clc1ccc(-c2nnc(COc3ccc(-c4nnco4)cc3)o2)cc1 | 45.2 | > 50 | > 100 | –
15 | COc1cc(C#N)ccc1OCc1nnc(-c2ccc(C)cc2)o1 | 27.1 | 38.4 | > 100 | –
16 | COc1cc(C#N)ccc1OCc1nnc(-c2ccccc2)o1 | 32.2 | 40.1 | > 100 | –
